NS3 helicase inh: HCV NS3 helicase inhibition. inhibition, % at 10.9 µM. NS3 helicase DNA unwinding, Cy5 molecular beacon fluorescence. 0.56% of 290,000 active;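 active means inhibition above the mean of all tested compounds plus 3 SD, set per campaign, cut at about 35% in these data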;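 further: 0% = DMSO wells and 100% = thioflavine S control wells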
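Assay system – hepatitis C virus NS3 helicase domain fragment enzyme · Buffer or medium – MOPS pH 6.5, MgCl2, DTT, Tween20, BSA · Reagent – Cy5/quencher beacon DNA duplex and ATP to start · Compound – single 10.9 µM dose · Timing – 1 h at 25 °C · Technique – Cy5 beacon fluorescence read at start and 1 h · Measure – % inhibition of unwinding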
rCAG binder: binds r(CAG) RNA repeats. 1.3% of 370,000 active. r(CAG) RNA repeat, TO-PRO-1 dye displacement fluorescence. AID 651821. inhibition, % at 3 µM;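 active means inhibition above the plate cutoff, the mean of all test compounds on that plate plus 3 SD, cut at about 35% in these data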;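 further: 0% = DMSO alone and 100% = 100 µM mitoxantrone as full dye displacement; higher means more dye released from RNA so lower well fluorescence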
TAAR1 antagonist: antagonists of human TAAR1; Q96RJ0; CHO RD-HGA16 TAAR1, Fluo-8 calcium fluorescence, antagonist; inhibition, % at 3 µM; 1.5% of 360,000 active;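 active means inhibition above a per-plate cutoff, the mean inhibition of test compounds on that plate plus 3 SD, cut at about 49% in these data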;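 further: 0% = DMSO plus EC80 beta-PEA response and 100% = DMSO alone without agonist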
Target sequence (Q96RJ0 whole entry, looked up): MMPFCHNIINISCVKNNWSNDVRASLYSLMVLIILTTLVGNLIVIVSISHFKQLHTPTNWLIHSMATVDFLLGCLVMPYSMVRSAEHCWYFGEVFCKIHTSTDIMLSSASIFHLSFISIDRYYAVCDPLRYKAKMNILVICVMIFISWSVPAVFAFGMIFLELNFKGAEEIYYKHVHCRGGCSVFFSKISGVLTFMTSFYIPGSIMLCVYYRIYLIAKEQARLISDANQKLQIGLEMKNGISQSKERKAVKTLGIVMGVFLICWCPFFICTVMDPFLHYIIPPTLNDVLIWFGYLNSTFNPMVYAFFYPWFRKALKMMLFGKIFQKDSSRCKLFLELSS
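Test system – hTAAR1-expressing CHO RD-HGA16 cells, Gα16-coupled · Reagent – β-PEA at EC80 concentration, post-compound challenge · Compound dosing – 3 µM, single point · Timing – 140 s kinetic read after compound, 140 s after agonist · Detection – Fluo-8 intracellular calcium dye fluorescence, real-time kinetic reads · Control set – DMSO and EC80 PEA controls · Repeats – n of 1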
TAAR1 agonist: human TAAR1 agonism; Q96RJ0; CHO RD-HGA16 TAAR1, Fluo-8 calcium fluorescence; vehicle wells 0%, saturating PEA agonist 100%; activation, % at 3 µM; 0.99% of 360,000 active;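 active means activation above the mean activation of all test compounds in the run plus 3 SD, cut at about 38% in these data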
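Assay system – CHO-derived RD-HGA16 cells with stable Gα16 and human TAAR1 · Compound dosing – one-point dosing at 3 µM (nominal) · Incubation – 17-24 h seeding, 75 min 37 °C dye, 30 min RT · Measured by – kinetic Fluo-8 calcium fluorescence · Control set – DMSO vehicle as 0%, PEA at EC100 as 100% · Repeats – single well for each compound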
HCV core dimer: HCV core protein dimerization inhibition | TR-FRET GST/Flag-core106 dimerization, 1536-well | inhibition, % at 5 µM | 0.33% of 300,000 active | AID 1899;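 active means inhibition above the mean of all tested compounds plus 3 SD, set per screening campaign, cut at about 45% in these data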
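Assay system: tagged HCV core106 pair (GST and Flag); medium: KF-containing HEPES buffer, pH 7.45, DTT, CHAPS, BSA; also added: Eu donor and XL665 acceptor anti-tag antibodies; dosing: 5 µM single dose; timing: compound-protein-antibody incubation 4 h at 22.5 °C; signal: TR-FRET 671 and 617 nm emission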
The depositor's hits bear a star; nt = no result given. A selection: hits, their analogues and other compounds. The true share with any hit is near 3.7%.

SMILES	NS3 helicase inh	rCAG binder	TAAR1 antagonist	TAAR1 agonist	HCV core dimer
Cc1ccccc1N=Nc1ccc(O)c2ncccc12	7.7	6.5	13.2	4.4	-4.5
CCOC(=O)N1CCN(C(=O)C[C@H]2C[C@@]3(C(=O)OC)C(=C[C@H](C4CCCC4)O[C@@H]3C)N(Cc3ccco3)C2=O)CC1	nt	1.2	nt	nt	nt
Cc1ccc(C2C(C#N)=C(N)SC(N)=C2C#N)cc1	5.9	12.6	48.0	49.9*	nt
CCOC(=O)c1oc2cc(O)ccc2c(=O)c1-c1ccccc1OC	1.4	1.9	10.4	-0.5	0.9
CSC1=NSC2=NC(=O)/C(=C/c3coc4ccccc4c3=O)C(=N)N12	12.7	-44.9	104.4*	374.6*	0.4
O=S(=O)(Nc1nc2ccccc2s1)c1ccc(Br)s1	19.2	50.3*	-18.1	-0.7	7.8
CC1Nc2ncnc(N3CCc4ccccc4C3)c2N(Cc2ccccc2)C1=O (stereo not drawn)	nt	7.5	-10.5	38.6*	nt
COc1ccc(CN2C(=O)C(C)Nc3ncnc(N4CCN(c5ccccc5)CC4)c32)cc1 (stereo not drawn)	nt	6.0	1.4	13.8	nt
C=CCC12C[C@@]3(O[C@H](c4ccc(C(F)(F)F)cc4)N=C3C[C@H](c3ccc(OC)cc3)[C@H]1C)N(Cc1ccc3c(c1)OCO3)C2=O	nt	7.2	-58.2	6.9	nt
COC(=O)C1CN(Cc2cn(CCC3OCCO3)nn2)CCS(=O)(=O)N1Cc1ccccc1 (stereo not drawn)	nt	1.4	nt	nt	nt
CN(C)Cc1cn(-c2cccc(-c3noc4c3C(=O)N(CC(=O)N3CCOCC3)CC4)c2)nn1	nt	-1.9	nt	nt	nt
CC(c1ccco1)N(C(=O)c1ccccc1NS(=O)(=O)c1ccc(Cl)c([N+](=O)[O-])c1)c1ccccn1 (stereo not drawn)	15.1	68.7*	27.1	2.8	16.9
COc1cc(NS(=O)(=O)c2ccc(NC(C)=O)cc2)nc(OC)n1	-11.2	-0.4	1.3	3.9	1.3
O=[N+]([O-])c1ccc(O)c(/C=N/n2c(CO)nc3ccccc32)c1	0.5	5.3	2.6	1.4	-5.6
COc1cccc(C#Cc2ccc3c(c2)O[C@@H](CN(C)C(=O)c2ccccn2)[C@@H](C)CN([C@H](C)CO)S3(=O)=O)c1	nt	5.9	49.5*	6.8	nt
CC(C)CCN1C(=O)c2cccc3c(N)ccc(c23)C1=O	nt	-451.8	78.1*	149.1*	-21.6
O=C(O)c1cc([N+](=O)[O-])ccc1Nc1ccccc1	14.0	2.9	-11.7	2.1	-5.7
COc1ccc(-c2ccc3c(c2)S(=O)(=O)c2cccc(C(=O)N4CCN(C5CCCCC5)CC4)c2C3=O)cc1OC	nt	11.7	51.6*	20.5	nt
CNc1nc(NCC2CCCCC2)c2sccc2n1	nt	2.7	26.4	49.5*	nt
NC(=O)c1ccc(NC(=O)COC(=O)c2cc3c(s2)CCC3)cc1	nt	4.2	-6.5	5.8	nt
O=[N+]([O-])c1ccc(N2CCN(c3ccc([N+](=O)[O-])cc3CO)CC2)c(CO)c1	-6.2	4.6	52.8*	12.2	11.2
O=S(=O)(NCC(Nc1ccccc1)c1ccccc1)c1ccc(Cl)cc1 (stereo not drawn)	-5.8	3.8	51.3*	-1.1	6.7
O=[N+]([O-])c1ccc(Oc2ccc(S(=O)(=O)Nc3ccccc3)cc2)cc1	-15.3	nt	nt	nt	9.4
Nc1cccc(C2=Nc3cccc4cccc(c34)N2)c1	12.0	10.6	-8.1	-0.7	72.1*
Nc1c(C(=O)NCC2CCCO2)c2nc3ccccc3nc2n1-c1ccccc1 (stereo not drawn)	-13.6	0.1	49.6*	26.7	-0.2
SMILES	NS3 helicase inh	rCAG binder	TAAR1 antagonist	TAAR1 agonist	HCV core dimer
CCCOc1ccc(CCc2n[nH]c(=S)n2Cc2ccccc2)cc1	-11.5	1.1	51.4*	-0.1	1.4
Cc1ccc(C)c(OCC(=O)N/N=C/c2c(C)nn(-c3ccccc3)c2Cl)c1	2.9	-2.6	53.2*	10.7	10.0
COc1ccccc1C(=O)COC(=O)Cc1ccccc1F	nt	1.3	-25.9	-1.1	nt
COC(=O)[C@]12C[C@H](CC(=O)NCCCN3CCCC3=O)C(=O)N(CCc3ccc(OC)c(OC)c3)C1=C[C@H](C(C)C)O[C@@H]2C1CC1	nt	1.3	nt	nt	nt
COc1cccc(N(C(=O)c2ccco2)c2nc(-c3sc(NC(=O)c4ccco4)nc3C)cs2)c1	7.4	30.1	50.5*	14.0	-3.0
CCn1c(COc2ccc(C)cc2)nnc1SCC(=O)c1ccc(-c2ccccc2)cc1	nt	6.6	nt	nt	nt
C[C@H]1CCCN1c1ccc2c(c1)O[C@@H]1CCN(C1)S2(=O)=O	nt	2.0	nt	nt	nt
Cc1ccc(-c2nnc(SCC(=O)N/N=C/c3ccccc3C(=O)O)n2-c2ccc(Cl)cc2)cc1	23.4	18.1	-30.8	1.4	15.8
Cn1cc(C(c2ccccn2)c2cn(C)c3ccccc23)c2ccccc21	-0.7	-2.4	-11.0	41.1*	12.1
O=C(O)c1cc(Cl)ccc1-c1ccc(/C=C/c2cc(C(F)(F)F)[nH]c(=O)n2)o1	34.8	-188.2	8.7	67.2*	12.3
COC(=O)C1CN(Cc2cn(Cc3ccc(C)cc3)nn2)CCS(=O)(=O)N1Cc1ccccc1 (stereo not drawn)	nt	-1.2	nt	nt	nt
COC(=O)C1CN(Cc2cn(Cc3ccc(Cl)cc3)nn2)CCS(=O)(=O)N1Cc1ccc(Cl)cc1 (stereo not drawn)	nt	5.4	nt	nt	nt
COc1ccc(C2CC(=O)C(c3cccc(Cl)c3)=CN2Cc2ccccc2)cc1 (stereo not drawn)	nt	4.3	-14.0	6.4	nt
COc1ccc(-c2c(Cc3ccccc3)nc(NC(=O)c3ccccc3)n2Cc2ccc(OC)cc2OC)cc1	nt	10.6	nt	nt	nt
CCOC(=O)C1=C(COC(=O)/C=C/c2ccc(F)cc2)NC(=O)NC1C (stereo not drawn)	nt	-0.3	55.3*	18.4	nt
COc1ccc(Cn2ccc3ccc(-c4ccc5ccn(Cc6ccccc6)c5c4)cc32)cc1	nt	17.7	nt	nt	nt
CC(/C=N/NC(=O)CSc1nnc(SCc2ccccc2)s1)=C\c1ccco1	16.1	12.8	4.0	0.5	47.6*
O=C1NC(=Nc2ccc3ccccc3c2)S/C1=C/c1ccco1	27.9	44.1*	-8.4	0.2	42.8
C[C@H](CO)N1C[C@H](C)[C@@H](CN(C)C(=O)Nc2ccc(C(F)(F)F)cc2)Oc2c(NC(=O)Nc3ccc(C(F)(F)F)cc3)cccc2C1=O	nt	14.1	57.8*	10.1	nt
CCOC(=O)[C@@]12CCC3=C1N(CCC3)C(=O)[C@H](CC(=O)NCCc1ccccc1OC)C2	nt	-1.2	nt	nt	nt
O=C(CSCc1ccc(Cl)cc1)N/N=C/c1ccc(OCC(=O)Nc2ccccc2)cc1	-1.0	6.5	57.1*	8.8	10.6
Brc1cccc(CN2CCN(c3ncc(Cc4ccccc4)cn3)CC2)n1	nt	0.1	-18.4	0.5	nt
CCOC(=O)C1=C(COC(=O)/C=C/c2ccccc2Cl)NC(=O)NC1C (stereo not drawn)	-16.2	-10.8	40.1	7.5	6.0
COc1ccc(N2CCN(C(=O)COC(=O)c3oc4ccccc4c3C)CC2)cc1	nt	2.0	51.3*	25.8	nt
N#CC1C(=O)c2ccccc2C1c1ccccc1 (stereo not drawn)	nt	8.4	66.7*	9.7	nt
CC1Sc2ccc(S(=O)(=O)N(C)Cc3ccccc3)cc2NC1=O (stereo not drawn)	-5.5	-2.1	48.8*	6.6	12.5

Screening data (PubChem BioAssay)
